For data set [1], the target named is Mitogen-activated protein kinase 14 (Homo sapiens, UniProt Q16539). In words: Inhibition of p38 alpha Lys2 labeling site in human A-375 cells at 0.05 uM by KiNativ Profiling analysis relative to control. The class given is cell-based.
Data set [2] concerns the target Protein kinase C beta type (Homo sapiens) (UniProt P05771). Nature of the data set: Inhibition of PKCb Lys2 labeling site in human A-375 cells at 0.05 uM by KiNativ Profiling analysis relative to control. The class given is cell-based.
The nature of data set [3]: Half life in Swiss albino mouse at 1 mg/kg, iv measured upto 24 hrs by LC/MS/MS analysis. It is filed as ADME, organism-based. The settings on record: in vivo. An outline of the steps:
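Male Swiss albino mice. […] Blood was taken into K2EDTA from three mice per time point, from 0 to 24 h. Plasma was precipitated with acetonitrile and analysed by LC/MS/MS (LLOQ 1.138 ng/mL).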

The target in data set [4] is Serine/threonine-protein kinase 38-like (Homo sapiens) (UniProt Q9Y2H1). Nature of the data set: Inhibition of NDR2 Lys1 labeling site harbouring DTGHIYAMKILR in human A-375 cells at 0.05 uM by KiNativ Profiling analysis relative to control. The class given is cell-based.
The target of data set [5] is Calcium/calmodulin-dependent protein kinase type 1 (Homo sapiens) (UniProt Q14012). Nature of the data set: Inhibition of CaMK1a Lys1 labeling site in human A-375 cells at 0.5 uM by KiNativ Profiling analysis relative to control. The class given is cell-based. The method in brief: (§1)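 Intact A375 melanoma cells were treated with compound at 5 or 0.5 μM, then lysed. Lysate kinases were labeled with a lysine-reactive ATP or ADP-biotin probe (KiNativ). Inhibition is read as protection of each kinase labeling site from probe labeling.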

The target in data set [6] is T1, Mitogen-activated protein kinase kinase kinase 7 (Homo sapiens) (UniProt O43318).
T1 sequence (whole entry): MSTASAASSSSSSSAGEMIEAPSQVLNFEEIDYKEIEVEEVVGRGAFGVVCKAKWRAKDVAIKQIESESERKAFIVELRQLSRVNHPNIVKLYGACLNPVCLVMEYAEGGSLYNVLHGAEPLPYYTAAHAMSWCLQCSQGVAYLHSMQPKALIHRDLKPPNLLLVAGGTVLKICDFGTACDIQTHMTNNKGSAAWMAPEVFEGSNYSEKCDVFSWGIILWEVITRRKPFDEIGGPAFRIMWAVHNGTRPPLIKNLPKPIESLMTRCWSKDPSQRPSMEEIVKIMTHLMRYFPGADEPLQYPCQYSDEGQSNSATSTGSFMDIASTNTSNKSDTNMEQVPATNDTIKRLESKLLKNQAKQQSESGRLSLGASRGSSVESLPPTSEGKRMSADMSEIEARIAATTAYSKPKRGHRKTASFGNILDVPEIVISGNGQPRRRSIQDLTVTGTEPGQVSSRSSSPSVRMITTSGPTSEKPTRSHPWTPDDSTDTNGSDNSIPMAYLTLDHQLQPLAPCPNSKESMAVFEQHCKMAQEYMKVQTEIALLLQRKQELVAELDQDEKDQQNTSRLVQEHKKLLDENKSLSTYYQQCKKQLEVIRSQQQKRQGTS
In words: Inhibition of TAK1 Lys2 labeling site in human A-375 cells at 0.05 uM by KiNativ Profiling analysis relative to control. It is filed as cell-based.

Data set [7] has as its target Calcium/calmodulin-dependent protein kinase type 1 (Homo sapiens) (UniProt Q14012). In words: Inhibition of CAMK1 alpha Lys1 labeling site in human A-375 cells at 5 uM by KiNativ Profiling analysis relative to control. The class given is cell-based. An outline of the steps:
as §1

The target of data set [8] is Aurora kinase B (Homo sapiens) (UniProt Q96GD4). In words: Inhibition of AurB ATP Loop labeling site in human A-375 cells at 5 uM by KiNativ Profiling analysis relative to control. It is filed as cell-based. The method in brief:
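Live A375 melanoma cells were treated with compound at 5 or 0.5 μM, then lysed. The lysates were labeled with a lysine-reactive ATP or ADP-biotin probe. Kinase protection from probe labeling was measured by KiNativ.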

The target in data set [9] is Mitogen-activated protein kinase 9 (Homo sapiens, UniProt P45984). Nature of the data set: Inhibition of JNK2 Lys2 labeling site in human A-375 cells at 0.5 uM by KiNativ Profiling analysis relative to control. It is filed as cell-based.
The target in data set [10] is Mitogen-activated protein kinase kinase kinase 20 (Homo sapiens, UniProt Q9NYL2). In words: Inhibition of ZAK (unknown origin) Lys1 labeling site by KiNativ Profiling analysis.
Data set [11] addresses Mitogen-activated protein kinase 8 (Homo sapiens, UniProt P45983). In words: Inhibition of JNK1 Lys2 labeling site in human A-375 cells at 5 uM by KiNativ Profiling analysis relative to control. The class given is cell-based.
For data set [12], the target named is TRAF2 and NCK-interacting protein kinase (Homo sapiens) (UniProt Q9UKE5). In words: Inhibition of ZC2/TNIK Lys2 labeling site in human A-375 cells at 0.5 uM by KiNativ Profiling analysis relative to control. The class given is cell-based.
A short description of data set [13]: AUC last in Swiss albino mouse at 10 mg/kg, po measured upto 24 hrs by LC/MS/MS analysis. The class given is ADME, organism-based. The settings on record: in vivo.
Data set [14] addresses Tyrosine-protein kinase ABL2 (Homo sapiens, UniProt P42684). In words: Inhibition of ARG Lys1 labeling site in human Huh-7 cell lysate at 1 uM by KiNativ Profiling analysis relative to control. It is filed as subcellular.

Chain of Calcium/calmodulin-dependent protein kinase type 1 (Homo sapiens) (Q14012 whole entry, looked up): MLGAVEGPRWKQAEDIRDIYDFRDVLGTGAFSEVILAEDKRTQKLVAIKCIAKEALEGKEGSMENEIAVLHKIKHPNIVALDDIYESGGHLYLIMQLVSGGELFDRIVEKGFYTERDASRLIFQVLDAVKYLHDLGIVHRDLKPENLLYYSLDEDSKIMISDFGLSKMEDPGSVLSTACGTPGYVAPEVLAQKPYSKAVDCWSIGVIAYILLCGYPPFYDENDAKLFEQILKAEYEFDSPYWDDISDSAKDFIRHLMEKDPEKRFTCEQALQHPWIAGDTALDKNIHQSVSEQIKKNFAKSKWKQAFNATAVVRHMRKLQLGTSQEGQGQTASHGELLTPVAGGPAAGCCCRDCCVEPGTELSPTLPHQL
Chain of TRAF2 and NCK-interacting protein kinase (Homo sapiens) (Q9UKE5 whole entry, looked up): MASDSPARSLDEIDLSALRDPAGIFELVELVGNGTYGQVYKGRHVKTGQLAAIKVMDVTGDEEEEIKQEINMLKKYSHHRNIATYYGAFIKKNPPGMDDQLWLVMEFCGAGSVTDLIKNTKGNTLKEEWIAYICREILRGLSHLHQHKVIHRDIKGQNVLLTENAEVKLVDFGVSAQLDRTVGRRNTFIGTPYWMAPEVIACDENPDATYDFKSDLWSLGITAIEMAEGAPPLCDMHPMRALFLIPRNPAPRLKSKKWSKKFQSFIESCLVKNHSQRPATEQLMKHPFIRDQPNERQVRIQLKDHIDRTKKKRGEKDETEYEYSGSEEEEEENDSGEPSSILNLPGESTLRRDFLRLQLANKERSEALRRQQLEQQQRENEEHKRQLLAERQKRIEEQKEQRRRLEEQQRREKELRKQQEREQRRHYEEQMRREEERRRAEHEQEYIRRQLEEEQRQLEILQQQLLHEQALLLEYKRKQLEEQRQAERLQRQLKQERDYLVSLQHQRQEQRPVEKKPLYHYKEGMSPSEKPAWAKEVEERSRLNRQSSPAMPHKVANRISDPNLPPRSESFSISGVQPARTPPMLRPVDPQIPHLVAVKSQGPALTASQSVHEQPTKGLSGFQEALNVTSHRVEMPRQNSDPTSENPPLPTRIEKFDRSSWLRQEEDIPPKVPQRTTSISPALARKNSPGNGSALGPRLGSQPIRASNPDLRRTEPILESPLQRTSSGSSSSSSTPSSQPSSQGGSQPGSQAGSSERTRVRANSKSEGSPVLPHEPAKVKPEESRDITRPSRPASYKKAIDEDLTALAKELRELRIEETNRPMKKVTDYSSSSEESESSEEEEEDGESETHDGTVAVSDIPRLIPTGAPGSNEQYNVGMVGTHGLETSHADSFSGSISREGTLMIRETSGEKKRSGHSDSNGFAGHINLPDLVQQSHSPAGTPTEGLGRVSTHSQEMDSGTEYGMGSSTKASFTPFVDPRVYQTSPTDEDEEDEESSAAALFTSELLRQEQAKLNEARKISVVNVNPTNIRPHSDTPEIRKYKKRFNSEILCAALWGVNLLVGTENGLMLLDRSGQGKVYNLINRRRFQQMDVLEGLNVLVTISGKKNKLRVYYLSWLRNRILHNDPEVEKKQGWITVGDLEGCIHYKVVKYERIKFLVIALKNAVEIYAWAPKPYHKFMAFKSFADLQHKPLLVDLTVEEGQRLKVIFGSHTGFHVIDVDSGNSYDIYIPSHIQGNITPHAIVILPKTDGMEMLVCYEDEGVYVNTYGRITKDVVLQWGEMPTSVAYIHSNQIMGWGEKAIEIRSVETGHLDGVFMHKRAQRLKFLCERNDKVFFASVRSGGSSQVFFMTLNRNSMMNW
Chain of Serine/threonine-protein kinase 38-like (Homo sapiens) (Q9Y2H1 2-464 limits assumed): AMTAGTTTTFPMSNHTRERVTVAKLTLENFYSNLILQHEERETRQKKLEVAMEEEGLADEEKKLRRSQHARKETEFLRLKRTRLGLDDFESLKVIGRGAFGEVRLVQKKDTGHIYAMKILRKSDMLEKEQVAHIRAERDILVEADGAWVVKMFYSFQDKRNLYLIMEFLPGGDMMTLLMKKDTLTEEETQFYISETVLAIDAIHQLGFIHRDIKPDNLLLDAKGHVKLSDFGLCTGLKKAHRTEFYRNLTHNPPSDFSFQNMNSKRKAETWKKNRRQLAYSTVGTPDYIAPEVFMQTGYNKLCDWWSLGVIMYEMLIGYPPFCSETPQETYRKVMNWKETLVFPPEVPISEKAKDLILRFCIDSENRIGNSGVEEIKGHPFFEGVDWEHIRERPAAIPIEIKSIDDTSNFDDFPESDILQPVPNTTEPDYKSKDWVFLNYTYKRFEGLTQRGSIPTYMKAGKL
Chain of Protein kinase C beta type (Homo sapiens) (P05771 2-671 limits assumed): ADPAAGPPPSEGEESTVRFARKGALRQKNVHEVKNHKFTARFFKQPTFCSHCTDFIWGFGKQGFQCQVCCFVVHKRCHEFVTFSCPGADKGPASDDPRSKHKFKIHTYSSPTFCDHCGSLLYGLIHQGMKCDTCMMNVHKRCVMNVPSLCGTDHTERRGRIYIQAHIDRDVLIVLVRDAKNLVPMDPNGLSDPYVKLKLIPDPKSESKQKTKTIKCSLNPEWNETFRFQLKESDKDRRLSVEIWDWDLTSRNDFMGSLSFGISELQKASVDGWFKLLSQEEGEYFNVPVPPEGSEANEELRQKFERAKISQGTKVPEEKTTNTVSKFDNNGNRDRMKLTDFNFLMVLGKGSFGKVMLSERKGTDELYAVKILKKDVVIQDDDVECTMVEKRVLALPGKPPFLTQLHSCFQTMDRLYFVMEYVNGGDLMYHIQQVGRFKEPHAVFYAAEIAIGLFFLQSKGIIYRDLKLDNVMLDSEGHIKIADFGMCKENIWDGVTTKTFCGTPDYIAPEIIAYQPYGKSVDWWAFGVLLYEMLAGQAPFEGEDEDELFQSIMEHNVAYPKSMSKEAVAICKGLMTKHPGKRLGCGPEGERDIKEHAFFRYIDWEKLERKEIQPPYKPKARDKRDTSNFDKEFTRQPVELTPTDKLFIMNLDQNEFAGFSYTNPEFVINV
Chain of Tyrosine-protein kinase ABL2 (P42684 whole entry): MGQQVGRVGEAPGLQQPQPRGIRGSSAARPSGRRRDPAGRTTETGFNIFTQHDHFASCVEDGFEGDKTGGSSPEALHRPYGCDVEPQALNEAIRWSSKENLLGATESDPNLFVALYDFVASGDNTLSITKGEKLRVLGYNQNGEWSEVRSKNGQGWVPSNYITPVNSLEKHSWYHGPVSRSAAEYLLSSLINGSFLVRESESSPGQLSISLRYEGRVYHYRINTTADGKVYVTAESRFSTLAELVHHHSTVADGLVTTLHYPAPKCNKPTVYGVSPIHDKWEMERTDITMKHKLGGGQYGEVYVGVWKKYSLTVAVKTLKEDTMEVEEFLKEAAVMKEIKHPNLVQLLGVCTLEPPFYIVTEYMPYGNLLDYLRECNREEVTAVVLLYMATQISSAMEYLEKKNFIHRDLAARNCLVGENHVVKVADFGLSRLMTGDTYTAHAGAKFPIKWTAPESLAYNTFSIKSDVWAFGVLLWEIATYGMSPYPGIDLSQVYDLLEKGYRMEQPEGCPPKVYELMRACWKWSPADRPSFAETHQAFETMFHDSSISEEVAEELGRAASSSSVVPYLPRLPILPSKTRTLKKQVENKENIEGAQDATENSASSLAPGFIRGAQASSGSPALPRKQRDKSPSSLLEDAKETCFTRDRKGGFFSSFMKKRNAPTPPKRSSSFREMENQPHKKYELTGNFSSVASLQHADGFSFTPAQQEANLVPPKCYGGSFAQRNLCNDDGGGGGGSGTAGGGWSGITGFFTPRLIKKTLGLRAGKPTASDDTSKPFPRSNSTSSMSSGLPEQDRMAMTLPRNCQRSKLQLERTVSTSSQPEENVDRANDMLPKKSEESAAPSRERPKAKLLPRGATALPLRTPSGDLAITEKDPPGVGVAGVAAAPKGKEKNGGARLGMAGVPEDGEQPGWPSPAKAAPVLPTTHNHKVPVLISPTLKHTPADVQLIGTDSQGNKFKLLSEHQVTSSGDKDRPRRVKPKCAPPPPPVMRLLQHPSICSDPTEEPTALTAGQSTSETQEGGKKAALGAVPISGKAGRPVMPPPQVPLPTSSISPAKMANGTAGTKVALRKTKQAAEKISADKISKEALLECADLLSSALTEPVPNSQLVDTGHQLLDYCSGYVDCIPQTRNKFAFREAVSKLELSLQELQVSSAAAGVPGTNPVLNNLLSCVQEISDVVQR
Chain of Mitogen-activated protein kinase 8 (P45983 whole entry): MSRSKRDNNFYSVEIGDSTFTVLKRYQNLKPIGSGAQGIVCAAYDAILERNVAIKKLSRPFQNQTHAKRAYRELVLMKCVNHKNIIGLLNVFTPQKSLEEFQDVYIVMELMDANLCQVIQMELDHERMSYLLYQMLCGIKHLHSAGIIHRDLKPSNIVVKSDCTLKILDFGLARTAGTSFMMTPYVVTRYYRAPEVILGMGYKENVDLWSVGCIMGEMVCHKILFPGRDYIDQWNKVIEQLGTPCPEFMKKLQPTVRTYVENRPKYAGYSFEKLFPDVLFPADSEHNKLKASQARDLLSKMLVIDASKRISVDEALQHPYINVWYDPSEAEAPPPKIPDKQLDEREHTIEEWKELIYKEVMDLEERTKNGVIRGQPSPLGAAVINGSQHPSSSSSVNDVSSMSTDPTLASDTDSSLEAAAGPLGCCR
Chain of Mitogen-activated protein kinase 9 (P45984 whole entry, looked up): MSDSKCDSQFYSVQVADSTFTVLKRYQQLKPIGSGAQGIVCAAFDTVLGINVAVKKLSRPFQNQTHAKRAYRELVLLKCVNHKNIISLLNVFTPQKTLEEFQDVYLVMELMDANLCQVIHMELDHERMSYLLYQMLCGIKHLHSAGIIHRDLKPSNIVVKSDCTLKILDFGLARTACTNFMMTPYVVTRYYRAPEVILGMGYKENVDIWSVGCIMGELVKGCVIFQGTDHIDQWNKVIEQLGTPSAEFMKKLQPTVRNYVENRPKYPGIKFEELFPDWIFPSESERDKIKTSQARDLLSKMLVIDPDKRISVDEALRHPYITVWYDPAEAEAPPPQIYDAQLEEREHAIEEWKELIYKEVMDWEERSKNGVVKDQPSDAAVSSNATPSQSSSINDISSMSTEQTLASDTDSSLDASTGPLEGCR

Usually inhibition stands for the drop in the measured response relative to a control, in per cent. As a reminder, the IC50 is the concentration that inhibits the measured activity by half. A lower IC50 goes with inhibition by little substance. Take `CCN1CCN(Cc2ccc(NC(=O)c3ccc(C)c(/C=C/c4cnc5[nH]ccc5c4OC)c3)cc2C(F)(F)F)CC1`: the inhibition in data set [1] was 59.4%; in [2], 58%; in [4] it was -0.9%; in data set [5], 37%; in data set [6], 71.8%; in data set [7] it was 31.9%. Also, the inhibition in [8] worked out at 48.5%; in [9], 40.6%; in [11], 76.9%; in [12], 48.1%. In addition, the t1/2 in data set [3] turned out to be 4.66 h. This compound showed an IC50 in data set [10] of 469 nM. In data set [13], this compound gave an AUClast of 295 ng·h/mL.

In the case of `CNc1cc(Oc2cc(C(=O)Nc3cc(-n4cnc(C)c4)cc(C(F)(F)F)c3)ccc2C)ncn1`, the inhibition in data set [14] amounted to 51.8%.

For the compound `CCN1CCN(Cc2ccc(NC(=O)c3ccc(C)c(Oc4ccnc5[nH]ccc45)c3)cc2C(F)(F)F)CC1`, the inhibition in data set [1] was 4.2%; in [2], 45.3%; in data set [4] it was 5.4%; in data set [5], 67%; in data set [6] it was 88.7%; in data set [7], 91.8%. In addition, the inhibition was determined as 31.4% in [8], 73.7% in [9], 90.3% in [11] and 70.8% in data set [12]. In data set [3], this compound showed a t1/2 of 2.03 h. In data set [10], this compound registered an IC50 of 698 nM. In data set [13], the AUClast was 1369 ng·h/mL.

As to `CNc1cc(Oc2cc(C(=O)Nc3cc(N4CCN(C)CC4)cc(C(F)(F)F)c3)ccc2C)ncn1`, in data set [14], the inhibition was 48.4%.

Values taken from ChEMBL document CHEMBL5696442, “Discovery of type II inhibitors of TGFβ-activated kinase 1 (TAK1) and mitogen-activated protein kinase kinase kinase kinase 2 (MAP4K2)” (J Med Chem, 2015).
